Laboratory results from PubChem BioAssay.
Inconclusive results are not listed.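 How the source made its calls, unless noted: active means viability at or below 27.92% in each of two runs, the all-compound median minus 4 SD; inconclusive means no clear call, values can overlap the other calls; inactive means the rest.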

What was measured:
[1] = S. cerevisiae growth inhibition in permissive medium (OD615), pilot counter-assay for S. cerevisiae lifespan shortening project, permissive growth control (AID 705;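 active means growth inhibition above 25% in both replicates, a cutoff set 3 SD above the mean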); conditions: OD615, 24 h, at 10 µM, hits give high values
Method in brief: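 System: Engineered DeaD yeast | Buffer or medium: SC raffinose/galactose permissive medium | Incubation: Cells pre-grown 4 h, then 24 h compound exposure, 30 °C humidified | Measured by: Absorbance (optical density) at 615 nm | Read-out: Reduction in yeast growth (OD615)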

[2] = S. cerevisiae growth inhibition in restrictive medium, OD615, pilot screen, restrictive growth control, yeast lifespan reduction project (AID 706;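 active means growth inhibition above a set limit, 3 SD over mean compound inhibition, in both replicates, cut at about 43% in these data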;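 further: modified DeaD lifespan yeast strain shifted to restrictive glucose medium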); conditions: OD615, 48 h, at 10 µM, hits give high values
Method in brief: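 Material: modified S. cerevisiae; Medium: glucose-based CSMM-D restrictive medium; Compound dosing: one concentration, 10 µM final, 0.25% DMSO; Incubation: 48 h compound exposure at 30 °C; Measured by: OD615.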

[3] = doxorubicin toxicity protection in MRP-1 cells – H69AR cells, CellTiter-Glo, duplicate, MRP-1 activator project, pilot screen (AID 807;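 active means viability increase at or above a cutoff of the median across tested compounds plus 3 SD, cut at about 8.5% in these data, passing the limit was not always enough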;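 further: compound pretreatment 18-22 h then 72 h combined with doxorubicin; 0% = doxorubicin alone and 100% = vehicle without doxorubicin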); conditions: H69AR viability with doxorubicin, CellTiter-Glo luminescence; at 10 µM; hits give high values
[4] = viability of HCT116 without oncogenic beta-catenin – human colon tumor cells, pilot screen (AID 823;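 active means cell viability at or below a set limit in both duplicate runs, the limit being the all-compound median minus 4 SD, cut at about 23% in these data, passing the limit was not always enough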;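 further: 0% = wells killed by 20 µM Hyamine and 100% = untreated DMSO cell wells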); conditions: HCT116 beta-catenin knockout viability, CellTiter-Glo, 60 h; at 10 µM; hits give low values
[5] = viability of PTEN-null HCT116 cells – cell-based, HCT116 clonal line, CellTiter-Glo, pilot screen (AID 824); conditions: HCT116 PTEN-deleted viability, 60 h, at 10 µM, hits give low values;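 further: 0% = 20 µM Hyamine control and 100% = vehicle cell control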
[6] = RAM pathway blockade in budding yeast – dse1pr::URA3 reporter, 5-FOA selection, pilot screen (AID 869;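 active means inhibition over a set limit, the all-compound mean plus 3 SD, in both replicate runs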;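 further: 0% = DMSO wells with no growth and 100% = 10 µM 1-NA-PP1 with full growth; RAM network block rescues cells from 5-FOA so hits raise OD615 growth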); conditions: S. cerevisiae dse1pr::URA3 5-FOA growth, OD615, 2 d; at 10 µM; hits give high values; strain carries analog-sensitive mutant Cbk1 kinase
[7] = RAM signaling pathway blockade in yeast – S. cerevisiae, Pdr1DBD-CYC8 efflux-inhibited sensitized strain, primary screen (AID 1298;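 active means RAM network inhibition above 8.4% in each of two replicates, 3 SD over the compound average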;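 further: 0% = DMSO untreated cells without growth and 100% = 10 µM 1-NA-PP1 full growth; higher means more yeast growth rescued from 5-FOA killing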); conditions: S. cerevisiae cbk1-as DSE1-URA3 strain, 5-FOA growth OD615, 2 d; at 50 µM; hits give high values

Cc1cccc(CN2CCN(CC(=O)NCc3ccc(F)cc3)C2=O)c1
inactive: growth inhibition [1] -2.2% | growth inhibition [2] -1.6% | viability increase [3] 0.82% | viability [4] 104% | viability [5] 104% | inhibition [6] 0.03% | RAM network inhibition [7] 3.27%

O=C(Cn1nc(-c2ccccc2)ccc1=O)N1CCOCC1
inactive: growth inhibition [1] 4.29% | growth inhibition [2] 8.44% | viability increase [3] -0.71% | viability [4] 96% | viability [5] 108% | inhibition [6] -0.155% | RAM network inhibition [7] 0.21%

CSC1=NCCN1C(=O)COc1ccccc1
inactive: growth inhibition [1] 5.44% | growth inhibition [2] -6.09% | viability increase [3] 1.95% | viability [4] 97.8% | viability [5] 104% | inhibition [6] 1.57% | RAM network inhibition [7] 2.21%

O=C1c2ccccc2C(Nc2cccnc2)N1Cc1ccc2c(c1)OCO2 (stereo unspecified)
inactive: growth inhibition [1] 7.46% | growth inhibition [2] 3.33% | viability increase [3] -2.21% | viability [4] 94.1% | viability [5] 104% | inhibition [6] 0.205% | RAM network inhibition [7] 1.74%

COc1cc(OC)cc(-c2nc(-c3ccc(Br)cc3)no2)c1
inactive: growth inhibition [1] -13.6% | growth inhibition [2] -13.2% | viability increase [3] 1.86% | viability [4] 94% | viability [5] 89.2% | inhibition [6] 3.5% | RAM network inhibition [7] 8.01%

C=CCNC(=O)c1cnc2n(c1=O)CCS2
inactive: growth inhibition [1] 5.17% | growth inhibition [2] 5.46% | viability increase [3] 2.16% | viability [4] 103% | viability [5] 109% | inhibition [6] 1.68% | RAM network inhibition [7] -1.87%

CSc1ncccc1C(=O)OCC(=O)c1cc2ccccc2o1
inactive: growth inhibition [1] -12.5% | growth inhibition [2] -20.7% | viability increase [3] 0.25% | viability [4] 85% | viability [5] 93.7% | inhibition [6] 3.42% | RAM network inhibition [7] 4.75%

C=C(C)CSc1nc2c(c(=O)[nH]c(=O)n2C)n1Cc1ccccc1
inactive: growth inhibition [1] -16.7% | growth inhibition [2] -22.9% | viability increase [3] 3.2% | viability [4] 83.8% | viability [5] 78.3% | inhibition [6] 2.96% | RAM network inhibition [7] 7.74%

CCN(CC)CCNC(=O)c1cn(CC)c2ccc(S(=O)(=O)N(C)C)cc2c1=O
inactive: growth inhibition [1] 0.365% | growth inhibition [2] 8.34% | viability increase [3] -1.41% | viability [4] 106% | viability [5] 101% | inhibition [6] 2.2% | RAM network inhibition [7] 2.04%

CC(C)n1c(CCC(=O)O)ccc1-c1ccccc1
inactive: growth inhibition [1] 3.21% | growth inhibition [2] 4.49% | viability increase [3] -0.71% | viability [4] 96% | viability [5] 101% | inhibition [6] 0.285% | RAM network inhibition [7] 1.3%

C=CCn1c(=NC(=O)C2CC2)sc2cc(NC(C)=O)ccc21
inactive: growth inhibition [1] -3% | growth inhibition [2] -3.58% | viability increase [3] -4.77% | viability [4] 95.7% | viability [5] 101% | inhibition [6] 0.675% | RAM network inhibition [7] 0.32%

O=S(=O)(NCC(c1cccnc1)N1CCN(c2ccc(F)cc2)CC1)c1cccs1 (stereo unspecified)
inactive: growth inhibition [1] -0.1% | growth inhibition [2] -0.165% | viability increase [3] -1.56% | viability [4] 87.9% | viability [5] 86.8% | inhibition [6] 2.22% | RAM network inhibition [7] 3.87%

Cc1ccc(NS(=O)(=O)c2cc(C(=O)O)ccc2Cl)cc1
inactive: growth inhibition [1] -5.58% | growth inhibition [2] -5.51% | viability increase [3] -1.55% | viability [4] 100% | viability [5] 95.2% | inhibition [6] 1.16% | RAM network inhibition [7] 7.99%

CC(=O)Oc1ccc(N2C(=O)CC(N3CCOCC3)C2=O)cc1 (stereo unspecified)
inactive: growth inhibition [1] 2.42% | growth inhibition [2] 15% | viability increase [3] -0.57% | viability [4] 103% | viability [5] 99.9% | inhibition [6] 0.405% | RAM network inhibition [7] 0.46%

COc1cccc(NC(=O)CN2C(=O)COc3ccc(Cl)cc32)c1
inactive: growth inhibition [1] -12.2% | growth inhibition [2] -17.7% | viability increase [3] -0.8% | viability [4] 90% | viability [5] 84.7% | inhibition [6] 0.405% | RAM network inhibition [7] 0.31%

CCOc1ccc(OCC)c(Nc2cc(C)nc3ncnn23)c1
inactive: growth inhibition [1] -1.1% | growth inhibition [2] 7.09% | viability increase [3] -3.71% | viability [4] 90% | viability [5] 87.7% | inhibition [6] 0.1% | RAM network inhibition [7] -0.06%

CCN(CCCNC(=O)Cn1cc2c(n1)CCCC2)c1cccc(C)c1
inactive: growth inhibition [1] -4.97% | growth inhibition [2] 3.35% | viability increase [3] -3.77% | viability [4] 86% | viability [5] 81.5% | inhibition [6] 0.48% | RAM network inhibition [7] 4.45%

COc1cc2[nH]c(=O)n(CCC(=O)NCc3cccnc3)c(=O)c2cc1OC
inactive: growth inhibition [1] -19.1% | growth inhibition [2] -23.9% | viability increase [3] -1.46% | viability [4] 98.7% | viability [5] 95.8% | inhibition [6] 2.92% | RAM network inhibition [7] 2.26%
